# Key:
# [1] = molecular target: T1, 5-hydroxytryptamine receptor 1A (Homo sapiens) (UniProt P08908); test: Mean intrinsic activity was measured for the human 5-hydroxytryptamine 1A receptor; n=3
# T1 sequence (whole entry): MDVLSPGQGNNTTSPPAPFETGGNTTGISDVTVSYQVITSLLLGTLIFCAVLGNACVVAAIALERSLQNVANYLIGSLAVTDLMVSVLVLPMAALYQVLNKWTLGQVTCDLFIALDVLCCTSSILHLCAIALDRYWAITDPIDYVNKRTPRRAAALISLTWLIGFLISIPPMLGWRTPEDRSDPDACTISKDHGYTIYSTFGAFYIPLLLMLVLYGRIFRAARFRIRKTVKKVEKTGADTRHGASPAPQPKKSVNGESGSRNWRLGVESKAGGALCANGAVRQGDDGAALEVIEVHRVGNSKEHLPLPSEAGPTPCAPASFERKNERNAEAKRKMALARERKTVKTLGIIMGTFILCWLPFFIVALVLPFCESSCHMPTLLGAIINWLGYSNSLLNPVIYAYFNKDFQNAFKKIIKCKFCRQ
# How it was run: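 [35S]-GTPγS binding in HEK293 cells expressing the human 5-HT1A receptor. Intrinsic activity is the mean of three experiments, each within 0.1 of the mean.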
# [2] = molecular target: T2, 5-hydroxytryptamine receptor 1A (Homo sapiens, UniProt P08908); test: Mean negative logarithim of binding affinity was measured for the human 5-hydroxytryptamine 1A receptor; n>/=3
# T2 sequence (P08908 whole entry): T1 sequence (whole entry)
# [3] = molecular target: Sodium-dependent serotonin transporter (Rattus norvegicus, UniProt P31652); test: Mean negative logarithim of binding affinity was measured for the rat serotonin transporter; n>/=3
# Sodium-dependent serotonin transporter, sequence (P31652 whole entry): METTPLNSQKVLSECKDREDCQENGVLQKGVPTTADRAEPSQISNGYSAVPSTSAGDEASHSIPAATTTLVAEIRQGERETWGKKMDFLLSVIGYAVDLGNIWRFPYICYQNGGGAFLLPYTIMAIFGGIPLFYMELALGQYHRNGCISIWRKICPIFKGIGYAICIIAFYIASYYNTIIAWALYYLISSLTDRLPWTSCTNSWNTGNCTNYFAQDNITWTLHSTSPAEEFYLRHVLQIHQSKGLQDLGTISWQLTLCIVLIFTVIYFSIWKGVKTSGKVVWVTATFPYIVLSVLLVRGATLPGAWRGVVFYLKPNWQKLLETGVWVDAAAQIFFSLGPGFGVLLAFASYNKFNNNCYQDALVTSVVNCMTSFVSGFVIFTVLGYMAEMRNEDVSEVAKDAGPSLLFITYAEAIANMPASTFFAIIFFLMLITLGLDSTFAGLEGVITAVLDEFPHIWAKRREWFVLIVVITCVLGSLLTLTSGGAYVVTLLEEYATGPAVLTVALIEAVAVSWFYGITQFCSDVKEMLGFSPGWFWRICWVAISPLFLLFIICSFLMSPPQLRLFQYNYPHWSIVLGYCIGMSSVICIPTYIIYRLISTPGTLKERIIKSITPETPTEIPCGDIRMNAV
# [4] = molecular target: Beta-2 adrenergic receptor (Homo sapiens, UniProt P07550); test: Binding affinity for human beta-2 adrenergic receptor by displacing [125I]iodocyanopindolol expressed in hamster CHO cells; assay type: cell-based
# Beta-2 adrenergic receptor, sequence (P07550 whole entry): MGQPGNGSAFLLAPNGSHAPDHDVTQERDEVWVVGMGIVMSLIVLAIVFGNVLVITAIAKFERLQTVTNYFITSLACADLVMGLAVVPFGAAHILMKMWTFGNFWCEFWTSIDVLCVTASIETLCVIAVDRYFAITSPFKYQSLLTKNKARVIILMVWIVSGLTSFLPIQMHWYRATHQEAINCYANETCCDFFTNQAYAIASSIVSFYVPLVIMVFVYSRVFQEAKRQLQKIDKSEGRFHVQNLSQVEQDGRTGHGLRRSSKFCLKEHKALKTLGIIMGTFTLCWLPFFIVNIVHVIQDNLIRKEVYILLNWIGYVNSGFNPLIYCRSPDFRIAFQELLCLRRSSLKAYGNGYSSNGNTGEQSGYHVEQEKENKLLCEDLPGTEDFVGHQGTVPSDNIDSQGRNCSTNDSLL
IA [1],Ki [2],Ki [3],SMILES,Ki [4]
0.2,–,–,Cc1ccc2c(OCCN3CCC(Cc4ccc5c(c4)NC(=O)CO5)CC3)cccc2n1,–
0.2,1.26 nM,6.31 nM,O=C1COc2ccc(CC3CCN(CCOc4cccc5ncccc45)CC3)cc2N1,–
0.2,10 nM,31.6 nM,O=C1COc2ccc(CN3CCN(CCOc4cccc5ncccc45)CC3)cc2N1,–
0.2,3.98 nM,5.01 nM,O=C1COc2ccc(OC3CCN(CCOc4cccc5[nH]ccc45)CC3)cc2N1,–
0.8,7.94 nM,50.1 nM,O=C1COc2ccc(OC3CCN(CCOc4nccc5ccccc45)CC3)cc2N1,–
0.3,1.58 nM,7.94 nM,N#Cc1cc2c(OCCN3CCC(Oc4ccc5c(c4)NC(=O)CO5)CC3)cccc2[nH]1,–
0.5,6.31 nM,39.8 nM,O=C1COc2ccc(OC3CCN(CCOc4cccc5cccnc45)CC3)cc2N1,–
0.1,12.6 nM,31.6 nM,O=C1COc2ccc(OC3CCN(CCOc4cccc5ncccc45)CC3)cc2N1,–
0.4,2.51 nM,100 nM,O=C1COc2ccc(OC3CCN(CCOc4cccc5ccccc45)CC3)cc2N1,–
0.3,1.58 nM,79.4 nM,O=C1COc2ccc(OCC3CCCN(CCOc4cccc5ncccc45)C3)cc2N1 (stereo not given),–
0.3,1.26 nM,50.1 nM,O=C1COc2ccc(OCC3CCN(CCOc4cccc5ncccc45)C3)cc2N1 (stereo not given),–
–,100 nM,–,O=C1COc2ccc(OC3CCN(CCOc4ccnc5ccccc45)CC3)cc2N1,–

SMILES,IA [1],Ki [2],Ki [3],Ki [4]
CC(COc1ccc2c(c1)NC(=O)CO2)NCC(O)COc1cccc2[nH]ccc12 (stereo in doubt; 1c) [listing 1 of 2 here],–,–,100 nM,–
CC(COc1ccc2c(c1)NC(=O)CO2)NCC(O)COc1cccc2[nH]ccc12 (stereo in doubt; 1d) [listing 1 of 2 here],–,–,316 nM,–
CC(COc1ccc2c(c1)NC(=O)CO2)NCC(O)COc1cccc2[nH]ccc12 (stereo in doubt; 1b),0.3,–,–,–
CC(COc1ccc2c(c1)NC(=O)CO2)NCC(O)COc1cccc2[nH]ccc12 (stereo in doubt; 1d) [listing 2 of 2 here],0.2,–,–,–
O=C1COc2ccc(OCCNCCCOc3cccc4[nH]ccc34)cc2N1,0.6,1.58 nM,79.4 nM,1000 nM
CC(COc1ccc2c(c1)NC(=O)CO2)NCC(O)COc1cccc2[nH]ccc12 (stereo in doubt; 1) [listing 1 of 2 here],0.3,–,–,–
CC(COc1ccc2c(c1)NC(=O)CO2)NCC(O)COc1cccc2[nH]ccc12 (stereo in doubt; 1) [listing 2 of 2 here],–,–,50.1 nM,–
CC(COc1ccc2c(c1)NC(=O)CO2)NCC(O)COc1cccc2[nH]ccc12 (stereo in doubt; 1a) [listing 1 of 2 here],0.4,–,–,–
CC(COc1ccc2c(c1)NC(=O)CO2)NCC(O)COc1cccc2[nH]ccc12 (stereo in doubt; 1a) [listing 2 of 2 here],–,–,126 nM,–
CC(COc1ccc2c(c1)NC(=O)CO2)NCC(O)COc1cccc2[nH]ccc12 (stereo in doubt; 1c) [listing 2 of 2 here],0.3,–,–,–
